Results on 14 compounds are retold here after PubChem BioAssay.

Active and inactive are the calls of the source.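 How the source made its calls, unless noted: active means viability at or under a set limit in both replicates, limit being median viability minus 3 SD (cut at about 48% in these data, passing the limit was not always enough); inconclusive means at or under the limit in just one replicate; inactive means at or above the limit in both replicates.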

As usually defined, the viability is a read-out of living cells in per cent, often relative to untreated cells. For orientation: inhibition means the drop in the measured response relative to a control, in per cent.

Assay [1] can be described thus: Her2 expression decrease, cell viability multiplex – SKBR3 breast tumor cells, AlphaScreen, ATP viability, primary screen (AID 461;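 active means Her2 level under about 52% in both replicate screens, with viability over 70% of control, limit read from the data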;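 on Her2 level: lower value means less Her2 protein in the cells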;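 on viability: percent of carrier control wells set as 100% viability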). The settings on record: SKBR3 Her2 protein level, 18-24 h, measured here: SKBR3 viability, ATP luminescence, at 10 µM. A general note: Alpha assays give light when donor and acceptor beads are brought close together.
Assay [2] concerns the target Receptor tyrosine-protein kinase erbB-2 (Homo sapiens) (UniProt P04626). The description is as above. The settings on record: 18-24 h, at 10 µM, stronger effect = lower value.
A short description of assay [3]: reduced viability of SK-BR-3 breast cancer cells – cell-based, 24 h, human, pilot screen (AID 572;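 active means viability at or below 10% of carrier control in both of two separate runs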;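 further: compound exposure lasted between 18 and 24 h rather than exactly 24 h; 100% = carrier-treated control wells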). The settings on record: SK-BR-3 viability, CellTiter-Glo luminescence, at 10 µM, stronger effect = lower value.
Assay [4] is described as follows: HUVEC growth inhibition – cell-based, human, primary screen (AID 575;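 active means viability at or below 30% in both replicate assays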;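 further: 100% = median of untreated cell wells with 0.1% DMSO on each plate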). The settings on record: HUVEC proliferation, CellTiter-Glo luminescence, 72 h; at 10 µM; stronger effect = lower value. The essentials: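 Timing: 72 h treatment at 37 °C; material: HUVEC primary cells; technique: CellTiter-Glo luminescence measuring cellular ATP; controls: vehicle and MePR control wells; measure: percent of median DMSO-control luminescence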
A general note: In ATP-based viability assays light output follows the ATP content of the culture.

The nature of assay [5]: H69AR cell proliferation blockers – human, duplicate replicates, primary screen (AID 580).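 Further: 100% = mean luminescence of untreated wells and 0% = no signal.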 The settings on record: H69AR lung tumor cells viability, ATP luminescence, 72 h; at 10 µM; stronger effect = lower value.
Assay [6] can be described thus: MRP1 drug-resistance reversers in H69AR cells – cell-based, doxorubicin co-treatment, pilot screen (AID 601;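 active means viability loss from added drug above about 55%, and viability with drug at most 40%, in both replicates, limit read from the data, passing the limit was not always enough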). The settings on record: CellTiter-Glo, 72 h, at 10 µM; for differential viability (reversal): stronger effect = higher value.
A short description of assay [7]: yeast transport mutant growth inhibition pilot in 384-well plates, post-Golgi transport modulator project (AID 636; in the data active means inhibition above about 31%). The settings on record: absorbance 615 nm, about 18 h, stronger effect = higher value.
The nature of assay [8]: growth suppression of yeast trafficking mutant, preliminary HTS, modulators of trafficking downstream of Golgi apparatus project, 1536-format plate, OD 615 nm (AID 637; in the data active means inhibition above about 30%). The settings on record: yeast transport mutant growth, absorbance 615 nm, 18 h; stronger effect = higher value.
Where [9] appears, read: H69AR cells + 2 uM doxorubicin, measured here: viability with 2 uM doxorubicin, stronger effect = lower value.
[10] abbreviates: H69AR cells, compound alone cytotoxicity.

Sequence of Receptor tyrosine-protein kinase erbB-2 (Homo sapiens) (P04626 whole entry, looked up): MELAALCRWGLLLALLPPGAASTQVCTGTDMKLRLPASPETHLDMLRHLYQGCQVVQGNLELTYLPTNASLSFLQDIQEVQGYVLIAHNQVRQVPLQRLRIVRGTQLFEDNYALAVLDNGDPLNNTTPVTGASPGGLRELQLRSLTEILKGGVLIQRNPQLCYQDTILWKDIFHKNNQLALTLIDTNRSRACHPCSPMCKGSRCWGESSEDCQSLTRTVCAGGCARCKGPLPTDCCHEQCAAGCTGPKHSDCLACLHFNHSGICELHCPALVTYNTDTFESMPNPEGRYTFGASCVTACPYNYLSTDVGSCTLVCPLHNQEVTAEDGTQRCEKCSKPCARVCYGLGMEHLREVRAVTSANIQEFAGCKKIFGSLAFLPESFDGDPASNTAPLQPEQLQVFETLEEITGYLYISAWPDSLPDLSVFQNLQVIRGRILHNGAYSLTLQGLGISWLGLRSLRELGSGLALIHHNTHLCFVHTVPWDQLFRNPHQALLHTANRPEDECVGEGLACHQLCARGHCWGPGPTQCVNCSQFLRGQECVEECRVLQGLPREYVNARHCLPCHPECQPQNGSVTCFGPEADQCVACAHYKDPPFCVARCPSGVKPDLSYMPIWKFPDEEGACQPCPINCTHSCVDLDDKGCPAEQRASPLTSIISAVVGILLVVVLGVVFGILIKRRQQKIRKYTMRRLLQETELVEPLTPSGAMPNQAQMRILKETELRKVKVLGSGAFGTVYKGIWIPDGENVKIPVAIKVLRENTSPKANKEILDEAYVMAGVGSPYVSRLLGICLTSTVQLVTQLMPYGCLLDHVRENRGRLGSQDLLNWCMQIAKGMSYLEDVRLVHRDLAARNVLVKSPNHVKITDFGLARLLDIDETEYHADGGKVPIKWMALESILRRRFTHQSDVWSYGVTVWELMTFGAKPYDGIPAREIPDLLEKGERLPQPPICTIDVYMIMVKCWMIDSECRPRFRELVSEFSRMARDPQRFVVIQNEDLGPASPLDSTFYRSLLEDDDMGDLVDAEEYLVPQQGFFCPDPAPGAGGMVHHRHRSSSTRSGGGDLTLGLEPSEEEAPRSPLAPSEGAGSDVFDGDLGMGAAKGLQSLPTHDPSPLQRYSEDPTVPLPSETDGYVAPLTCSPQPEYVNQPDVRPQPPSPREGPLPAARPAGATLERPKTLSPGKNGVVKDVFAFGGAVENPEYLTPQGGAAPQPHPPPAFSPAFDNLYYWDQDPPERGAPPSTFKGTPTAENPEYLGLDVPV

As for `CCCCN(CC)S(=O)(=O)c1ccc2c(c1)CCCN2C(C)=O`, the viability was 88% in assay [1]; 88% (inactive) in assay [3]; 88.9% (inactive) in assay [4]; 104% (inactive) in assay [5]; 103% in assay [6] (setting [9]); 104% in assay [6] (setting [10]). Also, the Her2 level in assay [2] was 79.5% (inactive). In addition, the differential viability (reversal) in assay [6] (H69AR cells + 2 uM doxorubicin) is 0.71% (inactive). In addition, the inhibition was -2.37% (inactive) in assay [7] and 0.48% (inactive) in assay [8].
Consider `COc1ccc(-c2nc(C#N)c(N3CCOCC3)o2)cc1OC`, for which the viability in assay [1] was 111%; in assay [3], 111% (inactive); in assay [4], 89.8% (inactive); in assay [5] it was 84.5% (inactive); in assay [6] (setting [9]) it was 85%; in assay [6] (setting [10]), 84.5%. For the same compound, in assay [2], the Her2 level was 92% (inactive). The differential viability (reversal) in assay [6] (H69AR cells + 2 uM doxorubicin) was -0.495% (inactive). Further, the inhibition in assay [7] is -1.3% (inactive); in assay [8], 9% (inactive).
Regarding `Cn1c(SCC(N)=O)nnc1C1CCN(S(=O)(=O)c2ccccc2C(F)(F)F)CC1`, the viability in assay [1] is 114%; in assay [3] it was 114% (inactive); in assay [4], 112% (inactive); in assay [5] it was 104% (inactive); in assay [6] (setting [9]), 96.5%; in assay [6] (setting [10]), 104%. Moreover, the Her2 level in assay [2] is 97.5% (inactive). For the same compound, in assay [6] (H69AR cells + 2 uM doxorubicin), the differential viability (reversal) is 7.31% (inactive). Besides, the inhibition in assay [7] is -7.03% (inactive); in assay [8] it was -0.33% (inactive).
On to `N#Cc1c(-c2ccccc2)nc(SCc2nc(N)nc(N3CCCCC3)n2)[nH]c1=O`, for which the viability in assay [1] is 90.5%; in assay [3], 90.5% (inactive); in assay [4] it was 81.5% (inactive); in assay [5], 99.9% (inactive); in assay [6] (setting [9]), 102%; in assay [6] (setting [10]), 99.9%. Also, the Her2 level in assay [2] was 86.5% (inactive). Also, the differential viability (reversal) in assay [6] (H69AR cells + 2 uM doxorubicin) is -2.35% (inactive). The inhibition in assay [7] is -6% (inactive); in assay [8], 5.08% (inactive).
Regarding `O=C(c1ccccc1)c1ccc(N2CCOCC2)c(NC(=O)c2ccco2)c1`, the viability was 82.5% in assay [1]; 82.5% (inactive) in assay [3]; 81.1% (inactive) in assay [4]; 87.3% (inactive) in assay [5]; 71.6% in assay [6] (setting [9]); 87.3% in assay [6] (setting [10]). In assay [2], the Her2 level is 78.5% (inactive). Besides, the differential viability (reversal) in assay [6] (H69AR cells + 2 uM doxorubicin) was 15.7% (inactive). The inhibition in assay [7] is -3.16% (inactive); in assay [8], 2.86% (inactive).
As for `Cc1ccc(OCCC(=O)OCC(=O)C(C)(C)C)cc1`, the viability in assay [1] was 81.5%; in assay [3] it was 81.5% (inactive); in assay [4], 94.2% (inactive); in assay [5], 92.8% (inactive); in assay [6] (setting [9]), 85%; in assay [6] (setting [10]), 92.8%. For the same compound, the Her2 level in assay [2] is 92.5% (inactive). Moreover, the differential viability (reversal) in assay [6] (H69AR cells + 2 uM doxorubicin) is 7.79% (inactive). For the same compound, the inhibition is 0.26% (inactive) in assay [7] and -3.67% (inactive) in assay [8].
Turning to `C=CC(O)(C#CCN(CC)CC)c1ccccc1` (stereo not given), the viability in assay [1] was 96.5%; in assay [3], 96.5% (inactive); in assay [4], 102% (inactive); in assay [5], 99.9% (inactive); in assay [6] (setting [9]), 89.9%; in assay [6] (setting [10]), 99.9%. For the same compound, in assay [2], the Her2 level is 89% (inactive). Also, the differential viability (reversal) in assay [6] (H69AR cells + 2 uM doxorubicin) is 10.1% (inactive). In addition, the inhibition in assay [7] was -2.03% (inactive); in assay [8] it was -0.63% (inactive).
With `CCOC(=O)c1sc(N2C(=O)C(O)=C(C(=O)c3ccco3)C2c2ccccc2)nc1C` (stereo not given), the viability is 101% in assay [1]; 101% (inactive) in assay [3]; 77.4% (inactive) in assay [4]; 84.2% (inactive) in assay [5]; 82.9% in assay [6] (setting [9]); 84.2% in assay [6] (setting [10]). Also, in assay [2], the Her2 level is 83.5% (inactive). For the same compound, the differential viability (reversal) in assay [6] (H69AR cells + 2 uM doxorubicin) is 1.33% (inactive). For the same compound, the inhibition in assay [7] is -4.93% (inactive); in assay [8], 0.98% (inactive).
For `Cc1[nH]c(=O)[nH]c(=O)c1S(=O)(=O)Nc1ccc(Oc2ccccc2)cc1`, the viability in assay [1] is 96%; in assay [3] it was 96% (inactive); in assay [4], 93.6% (inactive); in assay [5], 97.8% (inactive); in assay [6] (setting [9]), 87.5%; in assay [6] (setting [10]), 97.8%. The Her2 level in assay [2] was 84.5% (inactive). The differential viability (reversal) in assay [6] (H69AR cells + 2 uM doxorubicin) is 10.3% (inactive). Besides, the inhibition in assay [7] was -0.66% (inactive); in assay [8] it was 1.45% (inactive).
On to `CCOc1ccc(N(CC(=O)NC2CCCC2)S(=O)(=O)c2c(C)[nH]c(=O)[nH]c2=O)cc1`, for which the viability was 87% in assay [1]; 87% (inactive) in assay [3]; 96.4% (inactive) in assay [4]; 101% (inactive) in assay [5]; 83.4% in assay [6] (setting [9]); 101% in assay [6] (setting [10]). Besides, the Her2 level in assay [2] is 104% (inactive). Further, the differential viability (reversal) in assay [6] (H69AR cells + 2 uM doxorubicin) is 17.2% (inactive). For the same compound, the inhibition in assay [7] is 0.4% (inactive); in assay [8], -3.28% (inactive).
Take `O=C(Nc1ccon1)c1csc2c1CCCC2`: the viability in assay [1] was 92.5%; in assay [3], 92.5% (inactive); in assay [4], 83.2% (inactive); in assay [5] it was 98.3% (inactive); in assay [6] (setting [9]) it was 87.4%; in assay [6] (setting [10]), 98.3%. In addition, the Her2 level in assay [2] is 85% (inactive). Also, the differential viability (reversal) in assay [6] (H69AR cells + 2 uM doxorubicin) was 10.9% (inactive). The figures for the inhibition in assay [7] and in assay [8] were -5.66% (inactive) and 2% (inactive), respectively.
As to `CCCNc1nc2c(c(=O)n(C)c(=O)n2C)n1Cc1cccc(C)c1`, the viability was 87.5% in assay [1]; 87.5% (inactive) in assay [3]; 83.7% (inactive) in assay [4]; 95.6% (inactive) in assay [5]; 101% in assay [6] (setting [9]); 95.6% in assay [6] (setting [10]). Also, in assay [2], the Her2 level was 85% (inactive). Also, the differential viability (reversal) in assay [6] (H69AR cells + 2 uM doxorubicin) was -5.19% (inactive). Besides, the inhibition in assay [7] is -4.25% (inactive); in assay [8], -3.97% (inactive).
Turning to `Cc1ccc(-c2cn3nc(C)c(C)nc3n2)cc1`, the viability in assay [1] was 106%; in assay [3], 106% (inactive); in assay [4] it was 75.4% (inactive); in assay [5], 85.5% (inactive); in assay [6] (setting [9]), 81.5%; in assay [6] (setting [10]), 85.5%. Moreover, the Her2 level in assay [2] was 94% (inactive). In assay [6] (H69AR cells + 2 uM doxorubicin), the differential viability (reversal) is 4% (inactive). Besides, the figures for the inhibition in assay [7] and in assay [8] were -4.93% (inactive) and 0% (inactive), respectively.
On to `CC(C)(C)NC(=O)COC(=O)c1ccc(O)cc1`, for which the viability in assay [1] was 100%; in assay [3] it was 100% (inactive); in assay [4], 103% (inactive); in assay [5] it was 98.9% (inactive); in assay [6] (setting [9]) it was 103%; in assay [6] (setting [10]), 98.9%. The Her2 level in assay [2] was 104% (inactive). In assay [6] (H69AR cells + 2 uM doxorubicin), the differential viability (reversal) is -3.93% (inactive). Besides, the inhibition was -2.99% (inactive) in assay [7] and -1.27% (inactive) in assay [8].
